Compound activity from PubChem.
The list is not random: actives were taken first. Their share in the collection is about 4.7%.
SKN-1 block = suppressors of acrylamide-induced Pgst-4::GFP reporter in worms, primary screen, SKN-1 inhibitor project, whole organism, uHTS, GFP/RFP fluorescence ratio, strain VP596; C. elegans VP596 Pgst-4::GFP/RFP ratio, 24 h; inhibition, % at 21.8 µM; 0.49% of 360,000 active; AID 624304, 2012;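 active means interference check ratio from 0.5 to 1.5 plus GFP to RFP signal ratio inhibition reaching or exceeding a fixed threshold, cut at about 30% in these data, passing the limit was not always enough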
NR3A LBD binder = binders of NR3A ligand-binding domain, primary screen, biophysical, differential scanning fluorimetry, uHTS; 2.5% of 340,000 active; Tm shift relative to glycine control, % at 25 µM; Glutamate receptor ionotropic, NMDA 3A (GRIN3A) ligand-binding domain; NR3A LBD differential scanning fluorimetry, Tm shift; 0% = protein alone, 100% = glycine-bound protein;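 active means melting temperature shift of at least 10% of the positive control shift, at one fixed dose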
MT1-MMP act inh = blockers of MT1-MMP proenzyme processing, primary screen, HT1080 RFP-PRO-GFP cells, GFP/RFP fluorescence. Matrix metalloproteinase-14 (Homo sapiens), P50281. GFP/RFP ratio fluorescence, overnight; percent of plate control window, DMSO zero. GFP/RFP ratio change, % at 20 µM. 0.061% of 360,000 active. AID 651647, 2012;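 active means GFP/RFP ratio change of at least 30% with cell ATP level not reduced by more than half and red fluorescence within 50% of control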
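Assay system: RFP-PRO-GFP reporter HT1080 cells; read-out basis: GFP/RFP fluorescence ratio; benchmarks: DMSO wells and RFP-L50D-GFP cells; doses: 20 µM single dose, 1% DMSO; schedule: overnight cell settling, then overnight compound exposure, 37 °C, 5% CO2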
MPTP inh = mitochondrial permeability transition pore inhibitors, primary screen, biochemical, isolated mouse mitochondria, absorbance. inhibition, % at 10 µM. 1.4% of 360,000 active. Ca2+ swelling absorbance, 30 min;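 active means inhibition of 50% or more, scaled per plate between neutral and stimulator controls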;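 further: 0% = DMSO wells given calcium and 100% = 1 mM EGTA wells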
ADAM17 inh = ADAM17 inhibitors, primary screen, biochemical, QFRET; recombinant ADAM17, EDANS/DABCYL FRET peptide cleavage; AID 720648, 2013; Disintegrin and metalloproteinase domain-containing protein 17 (Homo sapiens), P78536; inhibition, % at 6.95 µM; 0.83% of 370,000 active;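 active means inhibition above the mean of compounds lying between control limits plus 3 SD, set per campaign, cut at about 8.5% in these data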;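 further: 0% = DMSO-only wells as the low control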
Target sequence (P78536 215-824 limits assumed): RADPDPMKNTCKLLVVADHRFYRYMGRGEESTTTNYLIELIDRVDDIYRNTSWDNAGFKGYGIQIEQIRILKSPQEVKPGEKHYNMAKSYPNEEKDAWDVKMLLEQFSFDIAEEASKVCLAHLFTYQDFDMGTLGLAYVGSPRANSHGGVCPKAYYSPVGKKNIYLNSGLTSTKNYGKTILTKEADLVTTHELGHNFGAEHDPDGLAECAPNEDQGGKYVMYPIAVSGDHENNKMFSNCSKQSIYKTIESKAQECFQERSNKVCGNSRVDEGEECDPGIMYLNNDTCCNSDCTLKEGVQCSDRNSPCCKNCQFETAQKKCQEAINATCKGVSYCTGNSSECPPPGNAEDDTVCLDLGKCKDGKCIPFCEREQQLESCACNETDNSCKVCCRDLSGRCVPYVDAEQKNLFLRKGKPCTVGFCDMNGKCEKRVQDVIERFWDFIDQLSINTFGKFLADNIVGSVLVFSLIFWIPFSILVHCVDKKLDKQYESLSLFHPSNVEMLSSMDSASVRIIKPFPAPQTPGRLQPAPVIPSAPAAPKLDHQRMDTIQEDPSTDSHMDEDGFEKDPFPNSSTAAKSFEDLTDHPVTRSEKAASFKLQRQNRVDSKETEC
ADAM10 inh = human ADAM10 inhibitors, primary screen, biochemical, QFRET, HTS | recombinant ADAM10, EDANS/DABCYL FRET peptide cleavage, 3 h | inhibition, % at 7 µM | 0.62% of 370,000 active;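 active means inhibition above a per-campaign cutoff equal to the mean of compounds falling between control-based bounds plus 3 SD, cut at about 20% in these data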;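 further: 0% = DMSO wells while the 100% control is not disclosed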
Rh123 counter = fluorescence retest of MPTP screen hits in isolated mitochondria, single concentration; membrane potential, Rhodamine 123 fluorescence; shares compounds with MPTP inh; 78% of 5,000 active; inhibition, % at 10 µM; in the data active means inhibition above about 22%;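 further: 0% = DMSO vehicle and 100% = positive control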
MPTP abs DR = mitochondrial permeability transition pore inhibitors, dose response, biochemical, absorbance, uHTS hits. isolated mitochondria swelling. shares compounds with MPTP inh. IC50, µM. 58% of 780 active; in the data active means IC50 below about 20 µM
MPTP counter DR = fluorescent counter-screen in isolated mitochondria, dose response, counter-screen for MPTP inhibitor project, biochemical, fluorescence, uHTS hits; shares compounds with MPTP inh; isolated mitochondria counterscreen, fluorescence read-out; IC50, µM; 49% of 780 active; AID 651564, 2012; in the data active means IC50 below about 80 µM
Active calls of the source: *; i = inactive; x = no result given.

SMILES	SKN-1 block	NR3A LBD binder	MT1-MMP act inh	MPTP inh	ADAM17 inh	ADAM10 inh	Rh123 counter	others
O=c1[nH]c(CN2CCCCC2)nc2c1C1(CCCCC1)Cc1ccccc1-2	-7.9	-0.3	-0.1	76.9*	2.6	11.2	-1.9	MPTP abs DR=>100;MPTP counter DR=>80
NC(N)=NCCCC(NC(=O)c1ccccc1)C(=O)Nc1ccc2ccccc2c1 (configuration not stated)	-3.2	4.6	0.3	81.2*	1.9	-15.2	-17.7	MPTP abs DR=8.71*;MPTP counter DR=>80
Cc1ccc2nc(SCC(=O)Nc3ccc4[nH]c(=O)[nH]c4c3)[nH]c2c1	6.8	0.8	4.7	-1.5	-4.3	-10.0	x
CC(=O)Oc1c(C)cc(Cl)cc1C(=O)Nc1ccc([N+](=O)[O-])cc1Cl	5.1	-2.8	-23.1	84.8*	0.4	-1.3	90.9*
Cc1ccc(NC(=S)NCc2ccccc2)cc1S(=O)(=O)N1CCCCC1	9.3	7.5	3.1	75.1*	7.5	16.0	75.2*
O=C(Cc1ccccc1)NC(=S)Nc1cccc(C(F)(F)F)c1	-25.5	-2.8	-3.4	5.2	7.1	12.9	x
CC(=Nc1ccccc1C(F)(F)F)c1ccncc1	-6.1	-3.0	-0.1	-0.4	-0.6	0.3	x
O=C(N[C@@H](c1ccccc1)[C@@H]1C[C@H]1C(=O)NCc1ccccn1)OCc1ccccc1	8.0	-0.6	-2.6	0.7	-5.0	-7.1	x
O=C(c1cc(C(=O)NCCc2ccccc2)c(=O)n(CCc2ccccc2)c1)c1cc(Cl)ccc1O	9.0	13.2*	-17.6	98.5*	-0.1	-1.1	79.2*
COc1ccc(-n2c(SCCNCCO)nc3sc4c(c3c2=O)CCCC4)cc1	5.7	0.6	-1.3	76.5*	3.8	1.1	-19.8	MPTP abs DR=8.33*;MPTP counter DR=>80
CSc1nnc(C)c(=O)n1COC(=O)COc1ccccc1F	-12.6	-2.6	2.2	1.2	-5.7	-7.7	x
COC(=O)c1cccc(NC(=O)Nc2ccc(Cl)c(Cl)c2)c1	12.6	42.9*	0.7	98.4*	5.9	12.4	70.1*
O=C1Cc2ccccc2Sc2cc(OCCCN3CCCCC3)ccc21	4.6	0.6	3.8	71.1*	-10.3	-33.0	-13.3	MPTP abs DR=9.86*;MPTP counter DR=>80
O=C1C(=O)c2ccccc2C(O)=C1C1CCC(c2ccc(Cl)cc2)CC1 (configuration not stated)	1.5	0.6	18.4	101.8*	-2.8	-3.5	92.9*
COC(=O)c1sccc1NC(=O)Nc1ccc(Cl)c(Cl)c1	1.0	-0.7	1.2	103.3*	-5.5	-0.3	106.9*
FC(F)Sc1ccc(NC(=S)NC2CCCC2)cc1	8.9	0.9	0.7	95.3*	-5.8	-1.5	94.0*
COc1ccc(CNC(=O)c2cc3c(C)nc4ccccc4c3o2)c(OC)c1	-5.6	-1.0	7.2	73.4*	x	x	96.2*
CCC(C)NC(=O)c1cc(-c2ccccc2O)on1 (configuration not stated)	-4.2	7.0	2.2	52.9*	-1.2	-4.5	1.4	MPTP abs DR=i;MPTP counter DR=>80
C=CCN(CC=C)CC(O)Cn1c2ccccc2c2ccccc21 (configuration not stated)	6.4	-1.3	1.6	1.6	-5.2	-7.5	x
O=C(O)C(Cc1ccnc2ccccc12)=NO	7.7	0.5	-7.8	-2.6	-5.7	-8.0	x
Cn1nnnc1Sc1ncnc2scc(Br)c12	-0.2	-0.8	2.3	0.2	-3.2	1.2	x
Cn1c(=O)c2c(SCC(=O)N3CCCc4ccccc43)nc(CC(C)(C)C)nc2n(C)c1=O	13.6	-1.2	-0.6	62.5*	x	x	-6.6
Cc1ccc(O)c(-c2cc3ccccc3[nH]2)c1	16.6	22.1*	4.7	53.0*	-79.3	-293.7	48.9*
CC(=O)Nc1ccc(NC(=O)CSc2nc(=O)n3cccc(C)c3n2)cc1	3.3	0.2	5.5	-0.9	-3.2	0.4	x
CSc1cccc(NC(=O)NCc2cccc(CNC(=O)Nc3cccc(SC)c3)c2)c1	0.8	15.8*	-2.0	68.1*	-4.8	3.0	63.0*
SMILES	SKN-1 block	NR3A LBD binder	MT1-MMP act inh	MPTP inh	ADAM17 inh	ADAM10 inh	Rh123 counter	others
OC(CNCc1ccc(Cl)cc1)(c1ccccc1)c1ccc(F)cc1 (configuration not stated)	2.4	-2.3	-3.5	73.0*	-1.4	5.1	12.9	MPTP abs DR=18.5*;MPTP counter DR=24.5*
CC(=O)Nc1ccc(NC(=O)C(C)n2nc(C)c([N+](=O)[O-])c2C)cc1 (configuration not stated)	-2.1	-4.8	2.2	1.0	-3.6	3.3	x
O=C1CC(Nc2ccc(N3CCOCC3)cc2)C(=O)N1Cc1ccccc1 (configuration not stated)	4.2	-2.0	27.6	-1.4	0.5	6.1	x
Fc1ccc(Cn2c(SCc3ccc(F)c(F)c3)nnc2C(F)(F)F)cc1	18.0	2.8	-6.6	1.6	2.8	8.5	x
C1=C(c2ccc(-c3ccccc3)cc2)Nc2ncnn2C1c1ccco1 (configuration not stated)	-22.8	-8.6	-174.8	58.1*	-217.3	i	8.9
COc1ccc(-c2ocnc2C(=O)NCc2nn(-c3ccccc3)nc2C)cc1	-6.7	2.0	0.0	97.5*	-9.6	-9.6	86.7*
O=S(=O)(Nc1ccc2c3c(cccc13)CC2)c1ccc(F)cc1	16.0	-9.7	-4.9	2.3	2.3	9.4	x
COc1ccc2oc(C(=O)N(C)CCOc3ccc(Cl)cc3)c(C)c2c1	14.8	-0.8	-0.7	121.7*	-0.2	10.2	5.7	MPTP abs DR=i;MPTP counter DR=51.8*
COc1ccc(-c2nn(CCC(=O)O)cc2/C=C/C(=O)O)cc1[N+](=O)[O-]	-12.2	0.5	2.5	-1.6	0.5	-2.8	x
C[C@@H]1CN([C@H](C)CO)C(=O)Cc2cc(NS(=O)(=O)c3ccc(F)cc3)ccc2O[C@H]1CN(C)Cc1ccc(C(=O)O)cc1	2.5	-1.2	4.3	-0.3	-5.0	-12.0	x
Cc1cccc(C)c1NC(=O)Cn1cnc2c(=O)n(C)c(=O)n(C)c21	-5.9	0.6	-0.6	2.2	3.1	9.5	x
CC(=O)c1ccc(NC(=O)Nc2ccc(Br)cc2C)cc1	-4.9	2.5	-2.7	89.8*	-3.7	-7.2	96.5*
